BaF3 parental – parental Ba/F3 viability inhibition as JAK2V617F counter-screen; inhibition, % at 5.6 µM; CellTiter-Glo ATP luminescence; hit rate 1.1% among 220,000;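 active means inhibition above a per-campaign cutoff, the mean inhibition of all tested compounds plus 3 SD, cut at about 27% in these data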;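 further: 0% = DMSO wells and 100% = JAK Inhibitor I control wells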
MT stabilizer – microtubule stabilizers in HeLa cells; AID 2205; HeLa tubulin immunostaining HCS, 24 h; share of cells brighter than vehicle mean+2SD; % tubulin-high responders, % at 10 µM; hit rate 0.83% among 200,000;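 active means plate Z-score above 3 for both tubulin-high and condensed-nucleus cell shares, with cell loss under 80%, at 10 µM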;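 further: anti alpha tubulin signal scored within the nucleus-defined area of each cell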
L major viab – Leishmania major promastigote growth inhibition; Leishmania major promastigotes, resazurin fluorescence viability; inhibition, % at 10 µM; hit rate 9% among 200,000; in the data active means inhibition above about 50%;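 further: promastigotes grown with compound for 44 hours at 28 °C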
Ba/F3 V617F tox – lowers viability of Ba/F3 cells expressing EpoR and JAK2V617F; ATP luminescence; inhibition, % at 5.6 µM; hit rate 1.1% among 220,000; AID 1446;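 active means inhibition above the campaign mean plus 3 SD over all tested compounds, cut at about 24% in these data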;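 further: cytokine-independent growth of Ba/F3 cells driven by EpoR plus mutant JAK2; 0% = DMSO-treated cells and 100% = JAK inhibitor I control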
APP transl inh – APP translation inhibition; inhibition, % at 2 µM; AID 1285; SH-SY5Y APP 5'UTR-luciferase reporter, luminescence; hit rate 0.82% among 190,000;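 active means inhibition above a set limit, derived from the sample mean plus 3 SD, cut at about 45% in these data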
bCat nuc transl – beta-catenin nuclear translocation modulation | HeLa beta-catenin nuclear translocation, immunofluorescence imaging | nuclear translocation activity, % at 5 µM | hit rate 0.3% among 190,000 | AID 1665;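 active means nuclear translocation activity above 50% at 5 µM, with a well cell count of 50 or more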;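 further: per-cell ratio of nuclear to cytoplasmic median beta-catenin stain intensity; plate controls were DMSO negative control for no effect and GSK-3 inhibitor IX positive control for full effect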
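Test system: human HeLa cells, endogenous beta-catenin. Times: 24 h compound exposure, 37°C. Measured by: beta-catenin immunofluorescence imaging with DAPI.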
* = called active by the depositor; nt = no result given. Hits are enriched below; roughly 9.6% of the tested compounds scored in any of these assays.

SMILES | BaF3 parental | MT stabilizer | L major viab | Ba/F3 V617F tox | APP transl inh | bCat nuc transl
N#CC1=C(SCC(=O)Nc2nccs2)NC(=O)CC1c1ccccc1 (configuration not stated) | 7 | 40* | 28 | 4 | -10 | nt
CCN(c1ccccc1)S(=O)(=O)c1ccc(OC)c(NC(=O)c2cccs2)c1 | 9 | 3 | 96* | 2 | -6 | -2
COc1ccc(NC(=O)COC(=O)C2CCN(S(=O)(=O)c3cccs3)CC2)cc1 | 4 | 4 | -4 | 1 | -1 | -1
Cc1cc(C)cc(N/C(N)=N/c2nc(C)cc(C)n2)c1 | 0 | 12 | 85* | 0 | -3 | 14
Cc1ccoc1C(=O)Nc1ccc(CC(=O)O)cc1 | 7 | 2 | -2 | 2 | 79* | -1
CCc1ccccc1OCCCCN1CCCC1 | 3 | 3 | 94* | 0 | 9 | -1
COC(=O)CN(c1cc(Cl)ccc1OC)S(=O)(=O)c1ccc(C)cc1 | -2 | nt | nt | -3 | nt | -1
CC1CCN(CC(O)COC2CC(C)CCC2C(C)C)CC1 (configuration not stated) | 3 | 4 | 90* | -2 | 11 | -1
CCCOc1ccc(CN(CCC#N)C(=S)NC(=O)c2ccccc2)cc1 | 6 | 3 | 85* | 1 | 7 | -2
Cc1cc(Nc2ccc3c(c2)OCCO3)c2cccc(C)c2n1 | 1 | 4 | 85* | 3 | -5 | -1
Cc1ccc(/C=C/C(=O)c2ccc(C)cc2)cc1 | 4 | 3 | 1 | 0 | -34 | 3
COc1ccc(-c2nn(-c3ccccc3)cc2/C=N/NS(=O)(=O)c2ccccc2)cc1 | 9 | 2 | 9 | 1 | -22 | -1
CCOc1cc(C)c(Cl)cc1S(=O)(=O)NCc1ccc2c(c1)OCO2 | 2 | 35* | 100* | -1 | -6 | 4
COc1c(C)cccc1C(=O)Nc1ccc(CN2CCOCC2)cc1 | 2 | 3 | 98* | 2 | -118 | -2
N#Cc1nc(Cc2cccc3ccccc23)oc1NCCN1CCOCC1 | 0 | 1 | 72* | -1 | 8 | 0
O=C(Cc1ccc(-n2c(=O)c3ccccc3n(Cc3ccc(F)cc3)c2=O)cc1)NCC1CCCO1 (configuration not stated) | 5 | 4 | 48 | 3 | 1 | -1
N=C(SC1CC(=O)N(c2ccc(F)cc2)C1=O)N1N=C(c2ccccc2)CC1c1ccccc1 (configuration not stated) | 1 | 10 | 16 | -2 | 11 | -2
O=C(COC(=O)c1ccc[n+]([O-])c1)Nc1c(Br)cc([N+](=O)[O-])cc1Br | 4 | 5 | 61* | -2 | 1 | -2
COc1ccc(-c2csc(NC(=O)c3cccc(S(=O)(=O)N4CCN(C)CC4)c3)n2)cc1 | 8 | 3 | 63* | 4 | 3 | 0
COc1ccccc1C1=NOC(COc2ccc3c(C)cc(=O)oc3c2)C1 (configuration not stated) | 78* | nt | nt | 75* | nt | 96*
COc1ccc(CC(=O)NNC(=S)Nc2ccc(Br)cc2)cc1 | 5 | 2 | 2 | 1 | -1 | nt
Cc1cc(C)c(C(=O)/C=C/c2cccc3ccccc23)c(=O)[nH]1 | 0 | 14 | 100* | -3 | nt | 5
CC1CCN(C(=O)C2CCN(C(=O)c3cc4sccc4n3Cc3ccc(F)cc3)CC2)CC1 | 2 | 4 | 67* | -1 | -2 | 0
O=[N+]([O-])c1ccc(Cl)c(S(=O)(=O)N2CCCCCC2)c1 | 1 | 3 | 15 | -2 | 6 | 0
CCn1nnnc1-c1ccc(OC)c(S(=O)(=O)Nc2ccc(C)c(C)c2)c1 | -3 | 2 | 99* | -6 | 8 | nt
SMILES | BaF3 parental | MT stabilizer | L major viab | Ba/F3 V617F tox | APP transl inh | bCat nuc transl
O=C(CN(C(=O)CSc1nnc(COc2ccccc2)o1)c1ccc(F)cc1)NC1CCCCC1 | 1 | 3 | 52* | -4 | 19 | nt
CNC(=S)NNC(=O)c1ccc(C(C)(C)C)cc1 | -5 | nt | nt | 4 | nt | 0
O=S(=O)(NC1CCCCC1Oc1ccccc1)c1ccc(Cl)cc1 (configuration not stated) | 6 | 3 | 75* | 3 | 2 | nt
CCOc1ccc2ccccc2c1C(=O)N1CCN(c2ccccc2)CC1 | 42* | 47* | 83* | 46* | 9 | 1
CC(=O)Nc1cc(O)cc(O)c1 | 1 | nt | nt | -6 | 2 | 0
Cc1ccc(CN2C(=O)S/C(=C\c3ccccc3OCC(=O)O)C2=O)cc1 | 4 | 2 | -5 | 0 | 2 | 1
COc1ccc(C)cc1NC(=O)CC(NC(C)=O)c1ccccc1 (configuration not stated) | 3 | 3 | -4 | 7 | 18 | 0
Oc1c(N=NC(=S)Nc2ccccc2F)c2ccccc2n1Cc1ccc(F)cc1 | 5 | 5 | 91* | -1 | 22 | 2
CC1CCc2ccccc2N1C(N)=Nc1ccccc1 (configuration not stated) | 4 | 3 | 8 | 2 | 6 | 0
CCCC[n+]1ccn(-c2nc3ccccc3nc2[N-]S(=O)(=O)c2ccccc2)c1 | 0 | 2 | 54* | -4 | 5 | nt
Cc1noc(C)c1C(=O)N1CCN(c2ccc(OCc3ccccc3)cc2)CC1 | 0 | nt | nt | 7 | nt | 0
CCOC(=O)/C=C1\SCC(=O)N1CC(=O)NC(c1ccccc1)c1ccccc1 | 5 | 2 | 77* | 2 | -12 | nt
O=C1OCC/C1=C\OCCCO/C=C1\CCOC1=O | 4 | nt | nt | -1 | nt | 0
Cc1ccccc1Nc1nc(N)nc(COC(=O)c2ccc(S(=O)(=O)N(C)C)cc2)n1 | 10 | 3 | 67* | 3 | 5 | -1
CC(C)CNC(=O)CC(c1ccccc1)c1ccccc1 | 6 | 2 | 8 | 0 | -22 | -1
Cc1ccc2[nH]c(=O)c(CN(Cc3ccco3)C(=O)c3ccncc3)cc2c1 | 7 | 14* | 7 | 0 | 10 | -3
CCOc1ccc(C2C([N+](=O)[O-])=C(C)N(C)C(=O)N2C)cc1OC (configuration not stated) | 2 | 2 | 56* | 0 | -17 | -3
CCOc1ccc(OCc2cccc(C(=O)Nc3ccc(CN4CCCCC4)cc3)c2)cc1 | 3 | 4 | 96* | 1 | -71 | -2
CC1=C(C#N)C(=O)N(C2CCS(=O)(=O)C2)C(=O)/C1=C\c1ccco1 (configuration not stated) | -1 | nt | nt | 3 | nt | -1
Cc1nn(-c2cccc(Cl)c2)c(Cl)c1/C=N/NC(=O)c1cccnc1 | 8 | 1 | 71* | -2 | -10 | 2
CCN(CC)CC#CC(O)(c1ccccc1)c1ccccc1 | 8 | 2 | 7 | -1 | 49* | -1
CCOC(=O)c1c(N)c2cc([N+](=O)[O-])ccc2n1C | -3 | nt | nt | -1 | nt | 4
CCOC(=O)CC1COCCN1C(=O)CCc1nnc(-c2ccsc2)o1 (configuration not stated) | 0 | 2 | 20 | -5 | -13 | 0
Cc1cc(-c2nnc(CCC(=O)N(C)C(C)c3cccs3)o2)no1 (configuration not stated) | 1 | nt | nt | 5 | nt | -1
CC(Cc1cccs1)NC(=O)Nc1ccc(Cl)c(Cl)c1 (configuration not stated) | 3 | 2 | 61* | -6 | -37 | nt

High-throughput results: PubChem BioAssay, several laboratories
